{"source": "paper PMC6387783", "about": "(Chemistry & biodiversity, 2018)", "key": {"MCF-7 cells": {"test_system": "MCF-7 cells", "type": "cell-based, human", "conditions": "peptide 2 μM with R18 1 μM vs peptide alone, HBSS, 10 min, 37 °C", "method_in_brief": "(§1)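 Cells are seeded in μ-slide wells at 20% confluency (HEK293 in poly-L-lysine-coated wells) and grown 24 h, then washed with HBSS (Ca/Mg). Test peptide at 2 μM in HBSS, alone or with R18 1 μM, 10 min, 37 °C, dark; negative control R18 only. Cells washed five times, then live spinning-disk confocal imaging at 37 °C (FAM ex 488 nm, em 525/50 nm). Single-cell intensities background-corrected and normalized to control mean; 30 cells/condition; Kruskal–Wallis test.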"}, "mice": {"test_system": "mice", "conditions": "intravenous (tail-vein injection), ref [1]; cited from earlier work"}, "HEK293 cells": {"test_system": "HEK293 cells", "type": "cell-based, human", "conditions": "peptide 2 μM with R18 1 μM vs peptide alone, HBSS, 10 min, 37 °C", "method_in_brief": "as §1"}}, "data": [{"substance": "FAM-octaarginine amide [compound 1]", "values": [{"measurement": "effect of membrane dye R18 on peptide permeation", "setting": "MCF-7 cells", "value": "significantly intensified permeation"}, {"measurement": "toxicity", "setting": "mice", "value": "highly toxic"}, {"measurement": "effect of membrane dye R18 on peptide permeation", "setting": "HEK293 cells", "value": "significantly intensified permeation"}]}]}
